In ChEMBL document CHEMBL4177600, “Identification of novel PI3K inhibitors through a scaffold hopping strategy” (Bioorg Med Chem Lett, 2017):
Values after ≈ are worked out from the molar mass of the structure shown.

Legend:
[1] = Stability in mouse liver microsomes assessed as parent compound remaining at 0.5 uM after 30 mins by LC-MS/MS analysis; type: ADME, microsome; conditions: read-out: Stability
In short: (§1)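 Single time-point stability assay: 0.5 µM compound, 0.5 mg/ml human or mouse liver microsomes in 0.1 M potassium phosphate pH 7.4, with NADPH-regenerating system, 30 min at 37 °C with shaking. Reaction quenched with acetonitrile/0.1% formic acid and centrifuged; supernatant analysed by LC-MS/MS. Reported as percent remaining; duplicates.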

[2] = target: T1, CYP1A2 (Homo sapiens, UniProt P05177); test: Inhibition of CYP1A2 (unknown origin) at 10 uM relative to control; type: ADME
T1 sequence (P05177 whole entry): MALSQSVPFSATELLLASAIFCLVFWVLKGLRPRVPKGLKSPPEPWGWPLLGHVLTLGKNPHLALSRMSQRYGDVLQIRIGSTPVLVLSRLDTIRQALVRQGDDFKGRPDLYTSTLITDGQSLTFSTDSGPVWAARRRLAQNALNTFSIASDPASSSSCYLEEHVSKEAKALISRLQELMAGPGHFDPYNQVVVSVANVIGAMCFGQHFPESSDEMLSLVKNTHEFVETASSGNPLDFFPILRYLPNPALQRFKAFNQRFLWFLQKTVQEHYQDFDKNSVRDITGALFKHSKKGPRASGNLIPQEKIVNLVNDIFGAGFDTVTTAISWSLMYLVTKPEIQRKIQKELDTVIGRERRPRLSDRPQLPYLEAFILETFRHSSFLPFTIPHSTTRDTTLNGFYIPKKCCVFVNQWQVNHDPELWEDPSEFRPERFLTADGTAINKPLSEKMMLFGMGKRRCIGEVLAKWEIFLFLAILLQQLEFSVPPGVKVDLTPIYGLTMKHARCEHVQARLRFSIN
In short: (§2)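 CYP1A2, 2C9, 2C19, 2D6 and 3A4 inhibition measured at 10 µM test compound in duplicate; percent inhibition reported.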

[3] = Half-life in BALB-C mouse at 5 mg/kg, iv by LC-MS/MS analysis; type: ADME, organism-based; conditions: in vivo
In short: (§3)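 BALB-C mice dosed IV (10% NMP/50% PEG300/40% saline) or PO (10% NMP/90% PEG300). Plasma sampled at 6 (IV) or 8 (PO) time points; compound measured by LC/MS/MS. Parameters from bicompartmental model fit; each value is the mean of 3 independent samples.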

[4] = Permeability of the compound at 300 uL after 5 hrs by PAMPA; type: ADME; conditions: read-out: permeability
In short: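 Pre-coated PAMPA plates with a tri-layer phospholipid membrane. Donor held compound in PBS at the highest concentration soluble in PBS; acceptor was PBS. Incubated 5 h at room temperature, with propranolol and sorafenib (10 µM) as high and low permeability controls. Donor and acceptor concentrations measured by LC-MS/MS; Pe (10^-6 cm/s) calculated from acceptor/equilibrium concentrations, 0.3 cm² area and well volumes.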

[5] = Kinetic solubility of the compound in phosphate buffered saline at pH 7.4 at 1 to 2 mg measured after 24 hrs by HPLC analysis; type: physicochemical; conditions: read-out: Kinetic_solubility
In short: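 Solid compound (1–2 mg) in 1 mL PBS, pH 7.4, inverted in test tubes for 24 h. Samples centrifuged, supernatant analysed by HPLC with diode-array detection, with peak area compared to a standard of known concentration. LC-MS/MS used when UV signal was too low or the chromophore poor. Reported in µM.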

[6] = target: PI3K p110 beta/p85 alpha (Homo sapiens, UniProt P42338); test: Inhibition of p110beta/85alpha (unknown origin) using PIP2 as substrate by HTRF assay; type: protein-complex assay; conditions: read-out: Ki(app)
[7] = target: CYP2D6 (Homo sapiens, UniProt P10635); test: Inhibition of CYP2D6 (unknown origin) at 10 uM relative to control; type: ADME; in short: as §2
[8] = AUC (infinity) in BALB-C mouse at 5 mg/kg, iv by LC-MS/MS analysis; type: ADME, organism-based; set-up: dose 5 mg/kg, time infinity, route intravenous; conditions: in vivo; in short: as §3
[9] = Tmax in BALB-C mouse at 10 mg/kg, po by LC-MS/MS analysis; type: ADME, organism-based; conditions: in vivo
In short: (§4)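 BALB-C mice dosed IV in 10% NMP/50% PEG300/40% saline or PO in 10% NMP/90% PEG300. Plasma sampled at 6 (IV) or 8 (PO) time points and quantified by LC/MS/MS. Parameters come from a bicompartmental model fit; values are means of 3 independent samples. Plasma levels were compared with AKT-P EC50 from U2OS cells converted to ng/ml.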

[10] = Volume of distribution in BALB-C mouse at 5 mg/kg, iv by LC-MS/MS analysis; type: ADME, organism-based; conditions: in vivo; in short: as §4
[11] = test system: U2OS; test: Inhibition of AKT phosphorylation in human U2OS cells
[12] = target: PI3-kinase p110-delta/p85-alpha (Homo sapiens, UniProt O00329); test: Inhibition of recombinant human full-length N-terminal His6-tagged p110delta/human full-length p85alpha expressed in baculovirus infected Sf21 insect cells using PIP2 as substrate by HTRF assay; conditions: read-out: Ki(app)
[13] = target: Serine/threonine-protein kinase mTOR (Homo sapiens, UniProt P42345); test: Inhibition of recombinant human GST-tagged mTOR catalytic domain (1360 to 2549 residues) expressed in baculovirus expression system by AlexaFluor647-labeled kinase tracer 314 based LanthaScreen assay
[14] = target: Voltage-gated inwardly rectifying potassium channel KCNH2 (Homo sapiens, UniProt Q12809); test: Inhibition of human ERG by Tracer Red dye based fluorescence polarization assay
In short: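 hERG binding measured with Predictor hERG kit per kit instructions, read by fluorescence polarization.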

[15] = target: PI3-kinase p110-alpha/p85-alpha (Homo sapiens, UniProt P42336); test: Inhibition of full-length human P110alpha (1 to 1068 residues)/N-terminal GST-fused p85alpha (1 to 724 residues) expressed in baculovirus expression system by ADP Hunter assay; conditions: read-out: Ki(app)
[16] = Stability in human liver microsomes assessed as parent compound remaining at 0.5 uM after 30 mins by LC-MS/MS analysis; type: ADME, microsome; conditions: read-out: Stability; in short: as §1
[17] = AUC (infinity) in BALB-C mouse at 10 mg/kg, po by LC-MS/MS analysis; type: ADME, organism-based; set-up: dose 10 mg/kg, time infinity, route oral; conditions: in vivo; in short: as §3
[18] = target: CYP3A4 (Homo sapiens, UniProt P08684); test: Inhibition of CYP3A4 (unknown origin) at 10 uM relative to control; type: ADME; in short: as §2
[19] = Half-life in BALB-C mouse at 10 mg/kg, po by LC-MS/MS analysis; type: ADME, organism-based; conditions: in vivo; in short: as §3
[20] = target: CYP2C9 (Homo sapiens, UniProt P11712); test: Inhibition of CYP2C9 (unknown origin) at 10 uM relative to control; type: ADME; in short: as §2
[21] = Inhibition of PI3K in serum-stimulated human U2OS cells assessed as decrease in AKT1 phosphorylation at S473 by C-ELISA; type: cell-based
In short: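 U2OS osteosarcoma cells grown in 0.1% FBS, then serum-stimulated; endogenous phospho-Akt1 (Ser473) quantified by cell ELISA with chemiluminescent substrate. EC50 from sigmoid dose-response fit; two independent experiments in duplicate.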

[22] = target: Phosphatidylinositol 4,5-bisphosphate 3-kinase catalytic subunit gamma isoform (Homo sapiens, UniProt P48736); test: Inhibition of recombinant full-length human N-terminal His6-tagged p110gamma expressed in baculovirus infected Sf21 insect cells using PIP2 as substrate by HTRF assay; conditions: read-out: Ki(app)
[23] = Oral bioavailability in BALB-C mouse at 10 mg/kg by LC-MS/MS analysis; type: ADME, organism-based; conditions: in vivo; in short: as §4
[24] = Clearance in BALB-C mouse at 5 mg/kg, iv by LC-MS/MS analysis; type: ADME, organism-based; conditions: in vivo
In short: (§5)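 Mice (BALB-C) given IV dose in 10% NMP/50% PEG300/40% saline; plasma sampled at 6 times, levels by LC/MS/MS.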

[25] = test system: Mus musculus; test: Time at which plasma concentration stays above cellular EC50 for inhibition of AKT phosphorylation in BALB-C mouse at 10 mg/kg, po measured up to 24 hrs by LC-MS/MS analysis; type: organism-based; conditions: in vivo; in short: as §4
[26] = test system: Mus musculus; test: Clearance in BALB-C mouse at 5 mg/kg, iv by LC-MS/MS analysis relative to hepatic blood flow; type: ADME, organism-based; conditions: in vivo
[27] = target: CYP2C19 (Homo sapiens, UniProt P33261); test: Inhibition of CYP2C19 (unknown origin) at 10 uM relative to control; type: ADME; in short: as §2
[28] = Cmax in BALB-C mouse at 10 mg/kg, po by LC-MS/MS analysis; type: ADME, organism-based; set-up: dose 10 mg/kg, route oral; conditions: in vivo; in short: as §3
[29] = AUC (infinity) in BALB-C mouse at 8 mg/kg, po by LC-MS/MS analysis; type: ADME, organism-based; set-up: dose 8 mg/kg, route oral, time infinity; conditions: in vivo; in short: as §3
[30] = Half-life in BALB-C mouse at 8 mg/kg, po by LC-MS/MS analysis; type: ADME, organism-based; conditions: in vivo; in short: as §3
[31] = Clearance in BALB-C mouse at 8 mg/kg, iv by LC-MS/MS analysis; type: ADME, organism-based; conditions: in vivo; in short: as §5
[32] = test system: Mus musculus; test: Clearance in BALB-C mouse at 8 mg/kg, iv by LC-MS/MS analysis relative to hepatic blood flow; type: ADME, organism-based; conditions: in vivo
[33] = Volume of distribution in BALB-C mouse at 8 mg/kg, iv by LC-MS/MS analysis; type: ADME, organism-based; conditions: in vivo; in short: as §4
[34] = Cmax in BALB-C mouse at 8 mg/kg, po by LC-MS/MS analysis; type: ADME, organism-based; set-up: dose 8 mg/kg, route oral; conditions: in vivo; in short: as §3
[35] = Tmax in BALB-C mouse at 8 mg/kg, po by LC-MS/MS analysis; type: ADME, organism-based; conditions: in vivo; in short: as §4
[36] = Half-life in BALB-C mouse at 8 mg/kg, iv by LC-MS/MS analysis; type: ADME, organism-based; conditions: in vivo; in short: as §3
[37] = AUC (infinity) in BALB-C mouse at 8 mg/kg, iv by LC-MS/MS analysis; type: ADME, organism-based; set-up: dose 8 mg/kg, time infinity, route intravenous; conditions: in vivo; in short: as §3
[38] = Oral bioavailability in BALB-C mouse at 8 mg/kg by LC-MS/MS analysis; type: ADME, organism-based; conditions: in vivo; in short: as §4

Sequence of CYP2C19 (P33261 whole entry): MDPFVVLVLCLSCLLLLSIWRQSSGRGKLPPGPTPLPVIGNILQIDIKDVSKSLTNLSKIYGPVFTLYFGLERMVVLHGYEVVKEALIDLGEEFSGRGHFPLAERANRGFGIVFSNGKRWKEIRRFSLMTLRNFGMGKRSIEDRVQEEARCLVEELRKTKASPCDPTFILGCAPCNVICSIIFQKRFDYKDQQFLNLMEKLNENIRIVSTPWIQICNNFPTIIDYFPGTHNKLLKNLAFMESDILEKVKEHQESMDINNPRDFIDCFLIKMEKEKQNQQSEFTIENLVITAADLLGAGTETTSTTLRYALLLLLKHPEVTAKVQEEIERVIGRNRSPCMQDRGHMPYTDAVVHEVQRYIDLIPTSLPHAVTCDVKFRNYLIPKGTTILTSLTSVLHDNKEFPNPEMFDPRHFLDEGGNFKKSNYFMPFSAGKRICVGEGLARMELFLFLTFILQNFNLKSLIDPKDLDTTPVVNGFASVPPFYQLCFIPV
Sequence of CYP3A4 (P08684 whole entry): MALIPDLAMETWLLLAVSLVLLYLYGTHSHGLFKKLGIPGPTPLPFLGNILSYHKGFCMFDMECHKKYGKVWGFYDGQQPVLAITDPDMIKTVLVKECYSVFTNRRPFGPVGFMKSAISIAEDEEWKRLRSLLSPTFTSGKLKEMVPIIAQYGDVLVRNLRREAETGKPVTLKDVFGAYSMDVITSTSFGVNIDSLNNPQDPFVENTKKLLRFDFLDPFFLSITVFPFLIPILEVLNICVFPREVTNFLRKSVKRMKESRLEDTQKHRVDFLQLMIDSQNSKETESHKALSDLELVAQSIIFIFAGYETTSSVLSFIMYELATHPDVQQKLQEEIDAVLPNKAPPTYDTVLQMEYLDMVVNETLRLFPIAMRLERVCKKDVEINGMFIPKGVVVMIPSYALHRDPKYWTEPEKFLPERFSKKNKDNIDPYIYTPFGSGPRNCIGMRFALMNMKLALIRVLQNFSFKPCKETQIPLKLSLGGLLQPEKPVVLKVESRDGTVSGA
Sequence of CYP2C9 (P11712 whole entry): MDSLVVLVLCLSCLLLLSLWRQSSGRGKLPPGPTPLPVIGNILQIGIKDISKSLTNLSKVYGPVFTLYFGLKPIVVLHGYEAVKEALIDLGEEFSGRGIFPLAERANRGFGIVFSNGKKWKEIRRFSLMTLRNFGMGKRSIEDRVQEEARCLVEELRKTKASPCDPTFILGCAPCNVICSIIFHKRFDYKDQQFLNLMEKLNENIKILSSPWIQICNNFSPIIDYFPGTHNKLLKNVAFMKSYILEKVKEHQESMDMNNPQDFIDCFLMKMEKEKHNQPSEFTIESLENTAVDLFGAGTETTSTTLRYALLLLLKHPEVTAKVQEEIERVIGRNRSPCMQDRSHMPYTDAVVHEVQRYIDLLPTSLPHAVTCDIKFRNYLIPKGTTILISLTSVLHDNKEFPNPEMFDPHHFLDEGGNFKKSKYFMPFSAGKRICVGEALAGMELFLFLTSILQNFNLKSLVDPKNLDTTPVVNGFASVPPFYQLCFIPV
Sequence of CYP2D6 (P10635 whole entry): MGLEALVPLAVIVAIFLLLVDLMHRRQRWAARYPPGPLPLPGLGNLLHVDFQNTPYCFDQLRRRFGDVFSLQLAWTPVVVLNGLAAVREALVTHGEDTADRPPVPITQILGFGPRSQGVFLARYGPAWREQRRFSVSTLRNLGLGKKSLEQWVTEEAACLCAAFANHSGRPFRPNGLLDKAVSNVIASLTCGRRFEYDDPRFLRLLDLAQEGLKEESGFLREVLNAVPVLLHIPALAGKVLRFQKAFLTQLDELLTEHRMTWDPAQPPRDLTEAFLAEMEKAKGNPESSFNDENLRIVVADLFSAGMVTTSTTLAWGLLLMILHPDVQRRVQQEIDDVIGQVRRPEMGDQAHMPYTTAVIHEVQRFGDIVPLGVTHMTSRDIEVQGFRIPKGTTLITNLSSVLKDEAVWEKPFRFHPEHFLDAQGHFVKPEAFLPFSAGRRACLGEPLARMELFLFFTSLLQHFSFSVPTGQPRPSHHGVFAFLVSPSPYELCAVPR
Sequence of Phosphatidylinositol 4,5-bisphosphate 3-kinase catalytic subunit gamma isoform (P48736 whole entry, canonical isoform): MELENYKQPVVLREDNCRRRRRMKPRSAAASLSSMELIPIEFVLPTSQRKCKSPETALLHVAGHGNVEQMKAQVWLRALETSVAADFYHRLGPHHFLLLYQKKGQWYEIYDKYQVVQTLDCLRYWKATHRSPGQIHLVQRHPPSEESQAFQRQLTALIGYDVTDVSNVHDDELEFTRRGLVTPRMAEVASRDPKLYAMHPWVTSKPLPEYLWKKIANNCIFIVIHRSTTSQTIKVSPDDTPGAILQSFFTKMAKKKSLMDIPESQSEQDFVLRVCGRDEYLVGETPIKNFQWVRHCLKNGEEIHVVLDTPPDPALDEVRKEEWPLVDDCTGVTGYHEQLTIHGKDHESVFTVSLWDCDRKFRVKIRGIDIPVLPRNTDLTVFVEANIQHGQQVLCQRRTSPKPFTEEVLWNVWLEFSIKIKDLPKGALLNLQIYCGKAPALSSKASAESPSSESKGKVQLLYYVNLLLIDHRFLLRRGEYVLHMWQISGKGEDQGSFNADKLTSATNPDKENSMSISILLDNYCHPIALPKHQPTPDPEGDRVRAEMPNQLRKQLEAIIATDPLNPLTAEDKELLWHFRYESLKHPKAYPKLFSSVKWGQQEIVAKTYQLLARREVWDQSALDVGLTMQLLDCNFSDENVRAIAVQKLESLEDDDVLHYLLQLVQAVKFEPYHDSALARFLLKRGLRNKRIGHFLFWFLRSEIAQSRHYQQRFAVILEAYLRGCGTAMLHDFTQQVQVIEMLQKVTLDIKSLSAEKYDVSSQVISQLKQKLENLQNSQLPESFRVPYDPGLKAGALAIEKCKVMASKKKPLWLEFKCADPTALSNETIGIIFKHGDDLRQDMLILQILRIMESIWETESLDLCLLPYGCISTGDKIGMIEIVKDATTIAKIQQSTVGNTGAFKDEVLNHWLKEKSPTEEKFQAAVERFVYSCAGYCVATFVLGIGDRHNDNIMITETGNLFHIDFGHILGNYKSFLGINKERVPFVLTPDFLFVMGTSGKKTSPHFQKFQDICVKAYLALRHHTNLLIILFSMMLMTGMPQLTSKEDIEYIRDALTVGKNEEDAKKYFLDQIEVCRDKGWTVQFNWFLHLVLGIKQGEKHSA
Sequence of Voltage-gated inwardly rectifying potassium channel KCNH2 (Q12809 whole entry): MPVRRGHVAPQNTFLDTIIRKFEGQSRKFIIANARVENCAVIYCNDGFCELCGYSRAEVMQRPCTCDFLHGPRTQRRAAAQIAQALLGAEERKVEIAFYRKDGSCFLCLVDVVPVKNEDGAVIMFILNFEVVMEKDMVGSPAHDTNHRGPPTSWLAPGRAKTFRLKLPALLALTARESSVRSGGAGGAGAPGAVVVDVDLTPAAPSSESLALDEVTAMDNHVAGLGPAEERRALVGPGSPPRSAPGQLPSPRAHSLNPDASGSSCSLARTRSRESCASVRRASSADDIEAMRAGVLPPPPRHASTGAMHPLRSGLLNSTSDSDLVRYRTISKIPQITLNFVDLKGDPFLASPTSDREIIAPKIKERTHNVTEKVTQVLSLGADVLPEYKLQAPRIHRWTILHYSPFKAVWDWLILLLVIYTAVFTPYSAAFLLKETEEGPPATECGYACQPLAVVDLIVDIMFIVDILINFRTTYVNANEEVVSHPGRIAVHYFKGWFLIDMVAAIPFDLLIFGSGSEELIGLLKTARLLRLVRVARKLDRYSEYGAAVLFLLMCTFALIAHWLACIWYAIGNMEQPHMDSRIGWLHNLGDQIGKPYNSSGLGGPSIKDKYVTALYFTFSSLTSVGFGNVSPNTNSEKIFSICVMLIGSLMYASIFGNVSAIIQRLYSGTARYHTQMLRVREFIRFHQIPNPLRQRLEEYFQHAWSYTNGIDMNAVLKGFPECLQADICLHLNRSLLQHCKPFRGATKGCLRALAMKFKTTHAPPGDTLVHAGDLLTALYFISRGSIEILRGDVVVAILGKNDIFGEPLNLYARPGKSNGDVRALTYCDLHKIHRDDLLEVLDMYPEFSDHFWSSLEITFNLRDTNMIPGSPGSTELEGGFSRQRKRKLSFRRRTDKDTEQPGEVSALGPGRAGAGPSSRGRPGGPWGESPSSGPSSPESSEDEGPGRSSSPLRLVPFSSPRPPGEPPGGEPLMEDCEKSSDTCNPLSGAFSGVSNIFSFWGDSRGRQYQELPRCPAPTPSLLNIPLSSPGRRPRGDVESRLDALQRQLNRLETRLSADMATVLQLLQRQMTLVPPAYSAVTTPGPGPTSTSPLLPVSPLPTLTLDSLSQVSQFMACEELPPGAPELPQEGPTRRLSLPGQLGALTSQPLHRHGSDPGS

In the case of `CS(=O)(=O)N1CCN(Cc2cc3c(N4CCOCC4)nc(-c4cnc(N)nc4)c(Cl)n3n2)CC1`, the remaining at 0.5 h, 0.5 µM [1] is reported as 100%, the inhibition at 10 µM [2] is reported as < 25% and the half-life [3] is reported as 0.61 h. For the same molecule, the Papp at 5 h [4] was 1.51 ×10⁻⁶ cm/s, the solubility kinetic at 24 h [5] was 100 µM (≈ 50.8 µg/mL) and the Ki [6] was 0.0719 µM. For the same molecule, the inhibition at 10 µM [7] was < 25%, the AUC(0-inf) [8] was 8100 ng·h/mL and the Tmax [9] was 0.5 h. The Vd [10] was 1.24 L/kg, the EC50 [11] was 0.01753 µg/mL (≈ 0.0345 µM) and the Ki [12] was 0.0084 µM. The IC50 [13] was 5.41 µM, the IC50 [14] was > 30 µM and the Ki [15] was 0.0021 µM. The remaining at 0.5 h, 0.5 µM [16] was 100%, the AUC(0-inf) [17] was 6980 ng·h/mL and the inhibition at 10 µM [18] was < 25%. For the same molecule, the half-life [19] was 3.22 h, the inhibition at 10 µM [20] was < 25% and the EC50 [21] was 0.0345 µM. It also gave a Ki [22] of 0.0167 µM, a bioavailability [23] of 43.1% and a clearance [24] of 12.5 mL/min/kg. The Time [25] was > 12 h, the CL [26] was < 50% and the inhibition at 10 µM [27] was < 25%. It also gave a Cmax [28] of 1370 ng/mL.
In the case of `CS(=O)(=O)N1CCN(Cc2cn3cc(-c4cnc(N)nc4)nc(N4CCOCC4)c3n2)CC1`, the remaining at 0.5 h, 0.5 µM [1] is reported as 100%, the inhibition at 10 µM [2] is reported as < 25% and the AUC(0-inf) [29] is reported as 12600 ng·h/mL. For the same molecule, the Papp at 5 h [4] was 0.26 ×10⁻⁶ cm/s, the solubility kinetic at 24 h [5] was 50 µM (≈ 23.7 µg/mL) and the half-life [30] was 8.38 h. The clearance [31] was 9.33 mL/min/kg, the inhibition at 10 µM [7] was < 25% and the CL [32] was < 50%. The Vd [33] was 0.8 L/kg, the Cmax [34] was 1130 ng/mL and the Tmax [35] was 1 h. For the same molecule, the half-life [36] was 1.36 h, the IC50 [13] was 4.88 µM and the AUC(0-inf) [37] was 14200 ng·h/mL. The remaining at 0.5 h, 0.5 µM [16] was 100%, the inhibition at 10 µM [18] was < 25% and the inhibition at 10 µM [20] was < 25%. The bioavailability [38] was 88.6% and the inhibition at 10 µM [27] was < 25%.
